Measured values published in ChEMBL document CHEMBL1136545, “Novel thieno oxazine analogues as antihyperglycemic and lipid modulating agents” (2003).
The source made the active and inactive calls. The calls are words filed in the database; no cut-off is given here.

Experiments:
[1] = target: T1, Peroxisome proliferator-activated receptor alpha (Homo sapiens) (UniProt Q07869); experiment: Compound was tested for activation of peroxisome proliferator-activated receptor alpha activity at 50 uM concentration by transactivation assay
T1 sequence (whole entry): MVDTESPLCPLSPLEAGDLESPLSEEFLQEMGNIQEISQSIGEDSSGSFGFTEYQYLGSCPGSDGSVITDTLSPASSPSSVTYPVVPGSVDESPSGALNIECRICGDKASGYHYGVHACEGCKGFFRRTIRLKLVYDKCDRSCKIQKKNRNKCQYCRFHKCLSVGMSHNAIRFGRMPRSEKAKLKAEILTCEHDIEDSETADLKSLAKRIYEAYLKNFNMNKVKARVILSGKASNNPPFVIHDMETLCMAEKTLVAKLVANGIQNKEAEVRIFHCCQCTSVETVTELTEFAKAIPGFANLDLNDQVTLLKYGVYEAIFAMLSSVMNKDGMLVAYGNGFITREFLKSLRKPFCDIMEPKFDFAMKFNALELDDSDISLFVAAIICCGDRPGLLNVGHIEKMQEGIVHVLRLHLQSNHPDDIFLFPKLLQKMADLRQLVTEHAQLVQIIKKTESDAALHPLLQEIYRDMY
Summary of the method: (§1)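 Cell-based PPAR transactivation assay, with receptor activity expressed as fold activation. Each compound was tested at a single concentration, which differed between the PPARα and PPARγ arms.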

Mus musculus [2] = experiment: Percentage reduction of plasma glucose (PG) in db/db mice at 3 mg/kg; No effect; format: functional, organism-based; parameters: dose 3 mg/kg
Summary of the method: (§2)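 db/db mice were dosed orally at 3 mg/kg for 6 days. Plasma glucose and triglyceride were then measured, and each value is the percentage reduction.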

[3] = target: T2, Peroxisome proliferator-activated receptor gamma (Homo sapiens) (UniProt P37231); experiment: Compound was tested for activation of peroxisome proliferator-activated receptor gamma activity at 1 uM concentration by transactivation assay; summary of the method: as §1
T2 sequence (whole entry): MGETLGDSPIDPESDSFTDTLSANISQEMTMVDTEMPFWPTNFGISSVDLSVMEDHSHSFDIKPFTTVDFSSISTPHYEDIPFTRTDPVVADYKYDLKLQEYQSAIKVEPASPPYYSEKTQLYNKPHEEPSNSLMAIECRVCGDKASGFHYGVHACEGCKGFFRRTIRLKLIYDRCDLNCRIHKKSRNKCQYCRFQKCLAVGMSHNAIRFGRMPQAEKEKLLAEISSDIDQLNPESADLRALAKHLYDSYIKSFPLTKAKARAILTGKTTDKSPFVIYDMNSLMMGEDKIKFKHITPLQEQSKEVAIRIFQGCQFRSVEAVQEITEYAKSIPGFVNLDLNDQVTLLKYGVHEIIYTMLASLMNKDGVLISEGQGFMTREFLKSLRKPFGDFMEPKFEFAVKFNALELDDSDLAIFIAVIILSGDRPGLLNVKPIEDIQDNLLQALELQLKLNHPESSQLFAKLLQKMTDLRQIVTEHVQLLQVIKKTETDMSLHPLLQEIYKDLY

Mus musculus [4] = experiment: Percentage reduction of triglyceride (TG) in db/db mice at 3 mg/kg; format: functional; summary of the method: as §2
Mus musculus [5] = experiment: Percentage reduction of plasma glucose (PG) in db/db mice at 3 mg/kg; format: functional; summary of the method: as §2
Mus musculus [6] = experiment: Percentage reduction of triglyceride (TG) in db/db mice at 3 mg/kg; No effect; format: functional, organism-based; parameters: dose 3 mg/kg; summary of the method: as §2

Row | SMILES | Activity [1] | Activity [3] | Reduction (Mus musculus [2]) | Reduction (Mus musculus [4]) [%] | Reduction (Mus musculus [5]) [%] | Reduction (Mus musculus [6])
1 | CCOC(Cc1cc(Br)c(OCCN2C(=O)COc3ccsc32)c(Br)c1)C(=O)O (stereo not given) | 5 | 1.6 | inactive | 48 | – | –
2 | O=C(O)Cc1cc(Br)c(OCCN2C(=O)COc3ccsc32)c(Br)c1 | 2 | 15 | – | 15 | 43 | –
3 | O=C(O)Cc1ccc(OCCN2C(=O)COc3ccsc32)c(Br)c1 | 1.3 | 8 | – | 14 | 21 | –
4 | CCOC(Cc1ccc(OCCN2C(=O)COc3ccsc32)c(Cl)c1)C(=O)O (stereo not given) | 2.5 | 7 | – | 27 | 21 | –
5 | O=C(O)Cc1ccc(OCCCN2C(=O)COc3ccsc32)cc1 | 0.5 | 5 | – | – | 14 | inactive
6 | CCOC(Cc1ccc(OCCN2C(=O)COc3ccsc32)cc1)C(=O)O (stereo not given) | 8 | 16 | – | 56 | 47 | –

Now from value to compound, other results behind:

Row | Activity [1] | Activity [3] | SMILES | Reduction (Mus musculus [2]) | Reduction (Mus musculus [4]) [%] | Reduction (Mus musculus [5]) [%] | Reduction (Mus musculus [6])
7 | 1.5 | 18 | CCOC(Cc1ccc(OCCN2C(=O)COc3ccsc32)c(C)c1)C(=O)O (stereo not given) | – | 19 | 52 | –
8 | 5 | 14 | O=C(O)Cc1ccc(OCCN2C(=O)COc3ccsc32)cc1 | – | 43 | 39 | –
9 | 8 | 1.2 | CCOC(Cc1ccc(OCCN2C(=O)COc3ccsc32)c(Br)c1)C(=O)O (stereo not given) | inactive | 62 | – | –
10 | 0.5 | 1.2 | CCOC(Cc1ccc(OCCN2C(=O)COc3ccsc32)c(OC)c1)C(=O)O (stereo not given) | inactive | – | – | inactive
